# Reference: ChEMBL document CHEMBL1140709, “Design, synthesis, and biological evaluation of (E)-styrylbenzylsulfones as novel anticancer agents” (J Med Chem, 2008)
# pIC50: −log10 of the molar value. The source made the active and inactive calls. The calls are words filed in the database; no cut-off is given here.
# Tests used:
# [1] = test system: BT-20; assay: Antitumor activity against human BT20 cells by trypan blue exclusion assay; type: functional, cell-based
# Summary of the method: (§1)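 Tumour cells were grown in DMEM or RPMI with 10% fetal bovine serum and 1 unit/mL penicillin-streptomycin. They were seeded in six-well dishes at 1.0 × 10⁵ cells/mL/well, and compound was added 24 h later over a range of concentrations. After 96 h of exposure, viable cells in duplicate wells were counted by trypan blue exclusion.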
# [2] = test system: DU-145; assay: Antitumor activity against AR-negative human DU145 cells by trypan blue exclusion assay; type: functional, cell-based; summary of the method: as §1
# [3] = Antitumor activity against human H157 cells by trypan blue exclusion assay; type: functional, cell-based; settings: NCI-H157; summary of the method: as §1
# [4] = test system: DLD-1; assay: Antitumor activity against human DLD1 cells by trypan blue exclusion assay; type: functional, cell-based; summary of the method: as §1
# [5] = test system: SW480; assay: Antitumor activity against human SW480 cells by trypan blue exclusion assay; type: functional, cell-based; summary of the method: as §1
# [6] = test system: BT-20; assay: Growth inhibition of human BT20 after 3 weeks by soft agar colony formation assay; type: functional, cell-based
# Summary of the method: (§2)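 Noble agar: 0.8% bottom layer; cells (1.0 × 10⁵ for MIA-PaCa-2) in medium with compound at various concentrations, mixed into 0.4% top agar. Each concentration in triplicate; 3 weeks at 37 °C, 5% CO₂. Stained with 0.05% nitroblue tetrazolium for 48 h and colonies photographed.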
# [7] = Antitumor activity against human H187 cells by trypan blue exclusion assay; type: functional, cell-based; settings: NCI-H187; summary of the method: as §1
# [8] = test system: PC-3; assay: Antitumor activity against […] human PC3 cells by trypan blue exclusion assay; type: functional, cell-based; summary of the method: as §1
# [9] = test system: CEM/C2; assay: Antitumor activity against human multidrug-resistant CEM/C2 cells by trypan blue exclusion assay; type: functional, cell-based; summary of the method: as §1
# [10] = test system: MIA PaCa-2; assay: Growth inhibition of human MiaPaCa2 cells after 3 weeks by soft agar colony formation assay; type: functional, cell-based; summary of the method: as §2
# [11] = test system: SK-OV-3; assay: Antitumor activity against human SKOV3 cells by trypan blue exclusion assay; type: functional, cell-based; summary of the method: as §1
# [12] = test system: DU-145; assay: Growth inhibition of human DU145 after 3 weeks by soft agar colony formation assay; type: functional, cell-based; summary of the method: as §2
# [13] = test system: CCRF-CEM; assay: (§3) Antitumor activity against human CEM cells by trypan blue exclusion assay; type: functional, cell-based; summary of the method: as §1
# [14] = test system: 2008; assay: Antitumor activity against human 2008 cells by trypan blue exclusion assay; type: functional, cell-based; summary of the method: as §1
# [15] = test system: CCRF-CEM; assay: as §3; type: functional, cell-based; summary of the method: as §1; remark: listed apart in the source
# [16] = test system: COLO 205; assay: Antitumor activity against human COLO205 cells by trypan blue exclusion assay; type: functional, cell-based; summary of the method: as §1
# [17] = test system: Daudi; assay: Antitumor activity against human Daudi cells by trypan blue exclusion assay; type: functional, cell-based; summary of the method: as §1
# [18] = Antitumor activity against human RF1 cells by trypan blue exclusion assay; type: functional, cell-based; summary of the method: as §1
# [19] = test system: T47D; assay: Antitumor activity against ER-positive human T47D cells by trypan blue exclusion assay; type: functional, cell-based; summary of the method: as §1
# [20] = test system: HUVEC; assay: Cell cycle arrest in HUVEC cells by accumulation at G1 phase by FACS analysis; type: functional, cell-based; settings: Homo sapiens
# Summary of the method: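 HUVEC were exposed to 20 nM compound in medium with 10% fetal bovine serum. At 24 h intervals, cells were fixed, stained with propidium iodide and analysed for DNA content by flow cytometry.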
# [21] = test system: MCF7; assay: Antitumor activity against ER-positive human MCF7 cells by trypan blue exclusion assay; type: functional, cell-based; summary of the method: as §1
# [22] = Antitumor activity against human RF48 cells by trypan blue exclusion assay; type: functional, cell-based; summary of the method: as §1
# [23] = Antitumor activity against human MES-SA cells by trypan blue exclusion assay; type: functional, cell-based; summary of the method: as §1
# [24] = test system: OVCAR-3; assay: Antitumor activity against human OVCAR-3 cells by trypan blue exclusion assay; type: functional, cell-based; summary of the method: as §1
# [25] = Antitumor activity against human multidrug-resistant MES-SA/DX5 cells by trypan blue exclusion assay; type: functional, cell-based; summary of the method: as §1
# [26] = Antitumor activity against human N417 cells by trypan blue exclusion assay; type: functional, cell-based; summary of the method: as §1
# [27] = test system: MIA PaCa-2; assay: Antitumor activity against human MiaPaCa2 cells by trypan blue exclusion assay; type: functional, cell-based; summary of the method: as §1
# [28] = Antitumor activity against human Namalwa cells by trypan blue exclusion assay; type: functional, cell-based; settings: NAMALVA; summary of the method: as §1
# [29] = test system: HCT-15; assay: Antitumor activity against human HCT15 cells by trypan blue exclusion assay; type: functional, cell-based; summary of the method: as §1
# [30] = test system: K562; assay: Antitumor activity against human K562 cells by trypan blue exclusion assay; type: functional, cell-based; summary of the method: as §1
# [31] = Antitumor activity against human multidrug-resistant 2008/17/4 cells by trypan blue exclusion assay; type: functional; summary of the method: as §1
# [32] = test system: SK-MEL-28; assay: Antitumor activity against human SK-MEL-28 cells by trypan blue exclusion assay; type: functional, cell-based; summary of the method: as §1
# [33] = test system: MOLT-4; assay: Antitumor activity against human MOLT4 cells by trypan blue exclusion assay; type: functional, cell-based; summary of the method: as §1
# [34] = test system: A549; assay: Antitumor activity against human A549 cells by trypan blue exclusion assay; type: functional, cell-based; summary of the method: as §1
# [35] = Antitumor activity against human U87 cells by trypan blue exclusion assay; type: functional, cell-based, U-87MG ATCC; settings: U-87 MG; summary of the method: as §1
# [36] = test system: HCT-116; assay: Antitumor activity against human HCT116 cells by trypan blue exclusion assay; type: functional, cell-based; summary of the method: as §1
# [37] = test system: AGS; assay: Antitumor activity against human AGS cells by trypan blue exclusion assay; type: functional, cell-based; summary of the method: as §1
# [38] = test system: Raji; assay: Antitumor activity against human Raji cells by trypan blue exclusion assay; type: functional, cell-based; summary of the method: as §1
# [39] = test system: BT-20; assay: Antitumor activity against human BT20 xenografted athymic NCR-nu/nu mouse at 50 mg/kg, ip after 22 days
# [40] = test system: BT-20; assay: Antitumor activity against ER-negative human BT20 xenografted athymic NCR-nu/nu mouse at 50 mg/kg, ip every 2 days after 22 days; settings: route intraperitoneal
# [41] = test system: BT-20; assay: Antitumor activity against ER-negative human BT20 xenografted athymic NCR-nu/nu mouse at 25 mg/kg, ip for every 4 days after 22 days; settings: route intraperitoneal
compound,measurement,setting,value
COc1ccc(CS(=O)(=O)/C=C/c2ccc(OC)c(OC)c2OC)cc1,pIC50,[1],< 4.70
same,pIC50,[2],< 4.70
same,pIC50,[3],< 4.70
same,pIC50,[4],< 4.70
COc1ccc(CS(=O)(=O)/C=C/c2ccc(F)cc2)cc1,pIC50,[1],5.82
same,pIC50,[2],5.90
same,pIC50,[3],5.60
same,pIC50,[4],5.70
COc1cc(OC)c(/C=C/S(=O)(=O)Cc2ccc(OC)c(OC)c2OC)c(OC)c1,pIC50,[1],4.82
same,pIC50,[2],4.90
same,pIC50,[3],4.82
same,pIC50,[4],4.82
COc1ccc(CS(=O)(=O)/C=C/c2cc(OC)c(OC)cc2OC)cc1,pIC50,[1],< 4.70
same,pIC50,[2],< 4.70
same,pIC50,[3],< 4.70
same,pIC50,[4],< 4.70
COc1cc(OC)c(/C=C/S(=O)(=O)Cc2ccc(OC)c(O)c2)c(OC)c1,pIC50,[5],8.15
same,Activity,[6],Dose-dependent effect
same,pIC50,[1],8.00
same,pIC50,[7],8.15
same,pIC50,[8],8.10
same,pIC50,[9],8.00
same,pIC50,[2],8.52
same,Activity,[10],Dose-dependent effect
same,pIC50,[11],8.22
same,Activity,[12],Dose-dependent effect
same,pIC50,[13],8.05
same,pIC50,[14],8.30
same,pIC50,[15],8.00
same,pIC50,[16],8.05
same,pIC50,[17],8.15
same,pIC50,[18],8.22
same,pIC50,[19],8.22
same,Activity,[20],Active
same,pIC50,[21],8.40
same,pIC50,[22],8.30
same,pIC50,[23],8.22
same,pIC50,[24],8.22
same,pIC50,[25],8.30
same,pIC50,[26],8.30
same,pIC50,[27],8.40
same,pIC50,[3],8.40
same,pIC50,[28],8.22
same,pIC50,[29],8.10
same,pIC50,[30],8.40
same,pIC50,[31],8.40
same,pIC50,[32],8.15
same,pIC50,[4],8.52
same,pIC50,[33],8.30
same,pIC50,[34],8.00
same,pIC50,[35],8.15
same,pIC50,[36],8.05
same,pIC50,[37],8.15
same,pIC50,[38],8.40
COc1ccc(CS(=O)(=O)/C=C/c2cc(OC)c(OC)c(OC)c2)cc1O,pIC50,[1],5.12
same,pIC50,[2],5.30
same,pIC50,[3],5.00
same,pIC50,[4],5.00
COc1cc(OC)c(/C=C/S(=O)(=O)Cc2ccc(C#N)cc2)c(OC)c1,pIC50,[1],4.90
same,pIC50,[2],5.12
same,pIC50,[3],4.82
same,pIC50,[4],4.70
COc1ccc(CS(=O)(=O)/C=C/c2ccc(OC)c(OC)c2)cc1,pIC50,[1],< 4.70
same,pIC50,[2],< 4.70
same,pIC50,[3],< 4.70
same,pIC50,[4],< 4.70
COc1cc(OC)c(/C=C/S(=O)(=O)Cc2ccc(Cl)cc2)c(OC)c1,pIC50,[1],5.00
same,pIC50,[2],5.12
same,pIC50,[3],4.82
same,pIC50,[4],4.82
COc1cc(OC)c(/C=C/S(=O)(=O)Cc2ccc([N+](=O)[O-])cc2)c(OC)c1,pIC50,[1],4.82
same,pIC50,[2],4.82
same,pIC50,[3],4.70
same,pIC50,[4],4.82
COc1ccc(CS(=O)(=O)/C=C/c2ccccc2OC)cc1,pIC50,[1],5.30
same,pIC50,[2],5.46
same,pIC50,[3],5.30
same,pIC50,[4],5.12
COc1ccc(CS(=O)(=O)/C=C/c2ccc(Cl)cc2)cc1,pIC50,[1],5.70
same,pIC50,[2],5.60
same,pIC50,[3],5.46
same,pIC50,[4],5.52
COc1cc(OC)c(/C=C/S(=O)(=O)Cc2ccc(O)cc2)c(OC)c1,pIC50,[1],4.82
same,pIC50,[2],5.12
same,pIC50,[3],4.70
same,pIC50,[4],4.70
COc1ccc(CS(=O)(=O)/C=C/c2c(C)cccc2C)cc1,pIC50,[1],< 4.70
same,pIC50,[2],< 4.70
same,pIC50,[3],< 4.70
same,pIC50,[4],< 4.70
COc1ccc(CS(=O)(=O)/C=C/c2ccc([N+](=O)[O-])cc2)cc1,pIC50,[1],5.30
same,pIC50,[2],5.12
same,pIC50,[3],5.12
same,pIC50,[4],5.30
COc1ccc(CS(=O)(=O)/C=C/c2c(OC)cc(OC)cc2OC)cc1,pIC50,[1],7.70
same,pIC50,[7],7.82
same,pIC50,[8],7.52
same,pIC50,[9],8.00
same,pIC50,[2],7.60
same,pIC50,[13],7.52
same,pIC50,[15],7.52
same,pIC50,[16],7.82
same,pIC50,[17],8.10
same,pIC50,[18],8.10
same,pIC50,[19],7.60
same,Activity,[20],Active
same,Activity,[39],Active
same,pIC50,[21],8.52
same,Activity,[40],67.5 mm3
same,pIC50,[22],8.00
same,pIC50,[23],8.00
same,pIC50,[24],8.10
same,pIC50,[25],8.00
same,pIC50,[26],8.10
same,pIC50,[27],8.10
same,pIC50,[3],7.52
same,pIC50,[28],7.82
same,Activity,[41],74 mm3
same,pIC50,[29],7.70
same,pIC50,[32],7.40
same,pIC50,[4],7.40
same,pIC50,[33],8.05
same,pIC50,[34],7.70
same,pIC50,[35],7.40
same,pIC50,[37],7.70
same,pIC50,[38],8.05
COc1ccc(CS(=O)(=O)/C=C/c2c(OC)cc(O)cc2OC)cc1,pIC50,[1],< 4.70
same,pIC50,[2],< 4.70
same,pIC50,[3],< 4.70
same,pIC50,[4],< 4.70
